Measurements taken from PMC7680388 (Cell chemical biology, 2020).
Like-named read-outs stand apart in the source and are kept apart here.

Key:
Rpn13 [1] = molecular target: T1, Rpn13 (Homo sapiens, UniProt Q16186); conditions: two different cancer cell lines, ref Dickson, et al., submitted, cited from earlier work
Rpn13 [2] = molecular target: T1, Rpn13; conditions: ref Anchoori et al., 2013; cited from earlier work
[3] = tested on: cancer (in cellulo and in vivo); conditions: ref Anchoori et al., 2013; cited from earlier work
26S proteasome = assay: Deubiquitylase activity of purified 26S proteasome; assay type: biochemical, human; conditions: KDT-11 10 μM; b-AP15 1 μM; 1 nM purified 26S proteasome, 5 mM ATP; biological triplicate; Fig. 2F
MM.1R cells = assay: Apoptosis flow cytometry; assay type: cell-based, Homo sapiens
Procedure, shortened: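 MM.1R cells were treated with test compound (10 μM) or vehicle (0.1% DMSO) for 8, 16 and 24 h. Cells were washed twice in cold DPBS and resuspended in cold Annexin V buffer (HEPES, EDTA, CaCl2) with 5 μg/mL Annexin V-510 and 50 μg/mL PI. They were held 15 min at room temperature in the dark, then run by flow cytometry (violet/blue lasers). Annexin V+/PI− cells were scored apoptotic; three biological replicates.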

solid tumors = conditions: ref Huang et al., 2014; cited from earlier work

T1 sequence (Q16186 whole entry): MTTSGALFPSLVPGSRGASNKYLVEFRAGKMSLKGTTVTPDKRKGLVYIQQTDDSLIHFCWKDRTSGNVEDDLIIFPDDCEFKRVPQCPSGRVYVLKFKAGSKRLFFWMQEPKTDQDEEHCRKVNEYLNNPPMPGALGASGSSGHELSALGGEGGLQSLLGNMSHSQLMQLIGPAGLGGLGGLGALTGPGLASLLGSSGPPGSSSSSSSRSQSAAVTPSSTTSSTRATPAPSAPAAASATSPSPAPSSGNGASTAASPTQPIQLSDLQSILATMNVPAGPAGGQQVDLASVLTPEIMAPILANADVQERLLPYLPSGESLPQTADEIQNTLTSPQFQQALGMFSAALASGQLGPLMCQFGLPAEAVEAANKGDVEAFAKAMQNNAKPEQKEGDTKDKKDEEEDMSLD

Cl.N[C@@H](Cc1ccccc1)C(=O)N1C/C(=C/c2ccc(Cl)c(Cl)c2)C(=O)/C(=C\c2ccc(Cl)c(Cl)c2)C1 [RA190]
engagement of Rpn13 in cellulo (Rpn13 [1]): Rpn13 is not engaged by this compound in cellulo | engagement of Rpn13 in cellulo (Rpn13 [1]; listed as RA-190): does not engage Rpn13 in cells | engagement of Rpn13 in vitro (Rpn13 [2]): engages Rpn13 selectively in vitro | anti-cancer activity in cellulo and in vivo [3]: displays interesting anti-cancer activity in cellulo and in vivo

C=CC(=O)N1C/C(=C\c2ccc([N+](=O)[O-])cc2)C(=O)/C(=C/c2ccc([N+](=O)[O-])cc2)C1 [b-AP15]
effect on rate of Ub-AMC hydrolysis by 26S proteasome (26S proteasome): greater inhibition

CC(C)C[C@H](NC(=O)[C@H](Cc1ccccc1)NC(=O)c1cnccn1)B(O)O [Bortezomib]
induction of apoptosis and cell death, Annexin V/PI staining (MM.1R cells; 8, 16 and 24 hours): induces apoptosis and cell death rapidly | cells both Annexin V- and PI-positive (MM.1R cells; 16 hours, KDT-11 10 μM (Fig. 4), Bortezomib Supplementary Figure 4): ≈ 85% | dose-limiting toxicity (solid tumors): dose-limiting toxicity | efficacy as a single agent in solid tumors (solid tumors): unsuccessful as a single agent to treat solid tumors
